Data set [1] can be described thus: Displacement of [3H]raclopride from D2-like dopaminergic receptor (unknown origin) in striatal membrane measured after 1 hr by liquid scintillation counting method. Type of data set: cell membranes, Homo sapiens, Striatum. Put shortly: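 Striatal membranes washed by four 20000 g centrifugations. Resuspended in Tris buffer with 120 mM NaCl, 5 mM KCl, 1 mM CaCl2, 1 mM MgCl2, 0.1% ascorbic acid. 200 µg protein incubated 1 h at 25 °C with 0.5 nM (final) [3H]raclopride plus drug. Nonspecific binding defined with 50 µM apomorphine. Filtration, scintillation counting. Mean ± SEM, n = 3.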

Data set [2] can be described thus: Displacement of [3H]SCH23390 from D1-like dopaminergic receptor (unknown origin) in striatal membrane measured after 1 hr by liquid scintillation counting method. It counts as cell membranes, Homo sapiens, Striatum. The procedure, abridged: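 Striatal membranes homogenized in 50 mM Tris-HCl pH 7.4, centrifuged twice at 20000 g. Resuspended in Tris with 5 mM MgSO4, 0.5 mM EDTA, 0.02% ascorbic acid. 100 µg protein incubated 1 h at 25 °C with 0.25 nM (final) [3H]SCH 23390 plus drug. Nonspecific binding defined with 30 μM SK&F 38393. GF/B filtration, scintillation counting. Mean ± SEM, n = 3.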

The species named for data set [3] is Homo sapiens. As to the kind of experiment: Selectivity ratio of Ki for D1-like dopaminergic receptor (unknown origin) in striatal membranes to Ki for D2-like dopaminergic receptor (unknown origin) in striatal membranes. It counts as cell membranes.
Data set [4] in a line: Cytotoxicity against HUVEC assessed as reduction in cell viability at 30 uM measured after 24 hrs by MTT assay relative to control. Type of data set: toxicity, cell-based. Particulars: human. The procedure, abridged: (§1)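 Neutrophils isolated from healthy-donor buffy coats by Ficoll-Hypaque gradient; HUVEC from collagenase isolation, passage ≤1. Cells at 10^5 per 100 µL supplemented RPMI, incubated 24 h at 37 °C with or without compound (30 μM). MTT added (solution made at 2 mg/mL in PBS), further 3 h at 37 °C; colorimetric readout vs vehicle. Mean ± SEM, n = 3 independent experiments.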

The nature of data set [5]: Induction of apoptosis in human neutrophils assessed as early apoptotic cells at 30 uM measured after 24 hrs by Annexin-V-FITC/propidium iodide staining-based flow cytometric analysis (reference value: 1.1%). It counts as cell-based. Particulars: neutrophil.
Data set [6] is described as follows: Induction of apoptosis in human neutrophils assessed as late apoptotic cells at 30 uM measured after 24 hrs by Annexin-V-FITC/propidium iodide staining-based flow cytometric analysis (reference value: 0.06%). It counts as cell-based. Particulars: neutrophil.
Data set [7] can be described thus: Induction of apoptosis in HUVEC at 30 uM measured after 24 hrs by Annexin-V-FITC/propidium iodide staining-based flow cytometric analysis. The settings on record: human. It counts as cell-based.
Data set [8] is described as follows: Induction of apoptosis in human neutrophils assessed as viable cells at 30 uM measured after 24 hrs by Annexin-V-FITC/propidium iodide staining-based flow cytometric analysis (reference value: 93.52%). Particulars: read-out: Activity. It counts as cell-based, Neutrophil.
The nature of data set [9]: Cytotoxicity against human neutrophils assessed as reduction in cell viability at 30 uM measured after 24 hrs by MTT assay relative to control. Type of data set: toxicity, cell-based. Particulars: neutrophil. The procedure, abridged:
as §1

Data set [10] in a line: Induction of apoptosis in human neutrophils assessed as necrotic cells at 30 uM measured after 24 hrs by Annexin-V-FITC/propidium iodide staining-based flow cytometric analysis (reference value: 5.33%). It counts as cell-based. Particulars: neutrophil.

Consider `C/C=C/C1NCCc2cc(OC)c(OC)cc21` (centres undefined), for which, in data set [1], affinity was put at a Ki of 8.86 µM and the negative logarithm of the Ki (pKi) was determined as 5.059. In addition, in [2], affinity was put at a Ki of 45.6 µM and the negative logarithm of the Ki (pKi) is listed as 4.347. For the same compound, the Ratio Ki in data set [3] stood at 5.15.

In [1], `C=CCN1CCc2cc(OC)c(OC)cc2C1/C=C/c1ccccc1` (centres undefined) showed a Ki of 1.17 µM and a pKi of 5.942. In data set [2], this compound gave a Ki of 7.68 µM and a negative logarithm of the Ki (pKi) of 5.133. The Ratio Ki in data set [3] was 6.58.

`Oc1cc2c(cc1O)C(/C=C/c1ccccc1)NCC2` (centres undefined): the Ki in data set [1] is 1.42 µM; in data set [2] it was 9.57 µM. The negative logarithm of the Ki (pKi) in data set [1] turned out to be 5.869; in [2], 5.048. Further, the Ratio Ki in [3] stood at 6.73.

Consider `C=CCN1CCc2cc(O)c(O)c3c2C1CC3c1ccccc1` (centres undefined), for which the Activity result in data set [4] is recorded as “Non-Toxic”; in data set [5], 6.86%; in data set [6], 0.33%; in data set [7], “Non-Toxic”; in data set [9], “Toxic”; in data set [10], 3.03%. In addition, the viability at 24 h, 30 µM in data set [8] was 89.9%.

For `CN1CCc2cc(O)c(O)cc2C1/C=C/c1ccccc1` (centres undefined), the inhibition constant Ki in [1] stood at 0.057 µM; in data set [2], 3.19 µM. The figures for the pKi in data set [1] and in data set [2] were 7.264 and 5.498, respectively. The Activity result in [4] was “Non-Toxic”; in [5], 3.24%; in data set [6] it was 0.12%; in data set [7], “Non-Toxic”; in data set [9], “Non-Toxic”; in data set [10] it was 6.94%. The Ratio Ki in data set [3] came to 55.9. In data set [8], the viability at 24 h, 30 µM amounted to 89.7%.

Take `CN1CCc2cc(O)c(O)c3c2C1CC3c1ccccc1` (centres undefined): the Activity entry is given as “Non-Toxic” in [4]; 0.15% in data set [5]; 3.06% in data set [6]; “Non-Toxic” in data set [7]; “Non-Toxic” in [9]; 5.05% in [10]. Besides, the viability at 24 h, 30 µM in data set [8] stood at 94.7%.

For `C/C=C/C1c2cc(O)c(O)cc2CCN1C` (centres undefined), the Ki amounted to 0.072 µM in data set [1] and 1.29 µM in [2]. Besides, the results for the pKi in [1] and in data set [2] were 7.181 and 5.897, respectively. Also, the Activity result is reported as “Non-Toxic” in data set [4]; 3.95% in data set [5]; 0.3% in [6]; “Non-Toxic” in data set [7]; “Non-Toxic” in data set [9]; 2.43% in data set [10]. In addition, the Ratio Ki in [3] was found to be 17.9. Further, the viability at 24 h, 30 µM in data set [8] was determined as 93.3%.

On to `COc1cc2c(cc1OC)C(/C=C/c1ccccc1)NCC2` (centres undefined), for which the Ki in [1] turned out to be 6.18 µM; in [2] it was 4.56 µM. Besides, the results for the pKi in data set [1] and in [2] were 5.244 and 5.36, respectively. Also, in data set [3], the Ratio Ki was 0.74.

In [1], `C=CCN1CCc2cc(OC)c(OC)cc2C1/C=C/C` (centres undefined) gave a Ki of 13.8 µM and a pKi of 4.86. In [2], the Ki is 37.6 µM and the pKi was determined as 4.432. Also, the Ratio Ki in data set [3] stood at 2.72.

In data set [1], `NCCc1ccc(O)c(O)c1` [DOPAMINE] had an inhibitory constant (Ki) of 0.56 µM and a negative-log Ki (pKi) of 6.837. In data set [2], the inhibitory constant (Ki) was 0.55 µM and the negative-log Ki (pKi) was 6.26. Moreover, the Ratio Ki in data set [3] was 0.98.

Take `C/C=C/C1NCCc2cc(O)c(O)cc21` (centres undefined): the Ki in [1] came out at 0.458 µM; in data set [2], 57.7 µM. Also, the values for the pKi in data set [1] and in data set [2] were 6.352 and 4.246, respectively. Also, in data set [3], the Ratio Ki was determined as 126.

As for `COc1cc2c(cc1OC)C(/C=C/c1ccccc1)N(C)CC2` (centres undefined), in [1], the Ki was determined as 0.436 µM and the pKi was determined as 6.376. In addition, in [2], the affinity, expressed as Ki, was 6.2 µM and the negative-log Ki (pKi) amounted to 5.251. In data set [3], the Ratio Ki was 14.2.

With `C/C=C/C1c2cc(OC)c(OC)cc2CCN1C` (centres undefined), in data set [1], the Ki amounted to 14.7 µM and the negative logarithm of the Ki (pKi) came out at 4.833. In [2], the Ki was 18.3 µM and the negative logarithm of the Ki (pKi) was 4.74. The Ratio Ki in data set [3] is 1.24.

As for `C=CCN1CCc2cc(O)c(O)cc2C1/C=C/C` (centres undefined), the inhibition constant (Ki) came to 0.018 µM in data set [1] and 1.71 µM in data set [2]. Also, the negative-log Ki (pKi) in [1] was 7.749; in data set [2], 5.766. The Activity entry was “Non-Toxic” in data set [4]; 0.28% in data set [5]; 0.11% in [6]; “Non-Toxic” in [7]; “Non-Toxic” in data set [9]; 0.1% in [10]. Moreover, the Ratio Ki in [3] was found to be 95.2. Also, in data set [8], the viability at 24 h, 30 µM stood at 93.5%.

On to `C=CCN1CCc2cc(O)c(O)cc2C1/C=C/c1ccccc1` (centres undefined), for which the results for the Ki in data set [1] and in data set [2] were 0.041 µM and 6.04 µM, respectively. Further, the values for the negative-log Ki (pKi) in [1] and in [2] were 7.408 and 5.267, respectively. The Activity entry is listed as “Non-Toxic” in data set [4]; 0.15% in data set [5]; 0.16% in data set [6]; “Non-Toxic” in data set [7]; “Non-Toxic” in data set [9]; 6.11% in [10]. Also, the Ratio Ki in data set [3] was found to be 147. For the same compound, the viability at 24 h, 30 µM in [8] was 93.6%.

Consider `Oc1cc2c3c(c1O)C(c1ccccc1)CC3NCC2` (centres undefined), for which the Activity result in [4] is “Non-Toxic”; in data set [5], 0.08%; in data set [6] it was 0.05%; in [7] it was “Non-Toxic”; in data set [9], “Non-Toxic”; in [10], 4.53%. The viability at 24 h, 30 µM in [8] was 95.3%.

Values taken from ChEMBL document CHEMBL3865785, “Dopaminergic isoquinolines with hexahydrocyclopenta[ij]-isoquinolines as D2-like selective ligands” (Eur J Med Chem, 2016).
